In ChEMBL document CHEMBL1134905, “Thiourea-based gemfibrozil analogues as HDL-elevating agents” (2002):

What was measured:
Type in all cases: functional
[1] = test system: Rattus norvegicus; assay: Percentage change in total triglycerides was determined in vivo in male Sprague-Dawley rats
Summary of the method: (§1)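 Compounds given in the diet to groups of six rats for 8 days, after a 7-day lead-in; dose expressed as mg/kg/day. At termination, rats anesthetized with CO2 and bled from the carotid artery, and serum separated. Values are % change or ratio versus gemfibrozil (set = 1), each relative to an untreated control group; significance P < 0.05.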

[2] = test system: Rattus norvegicus; assay: Percentage change in total cholesterol was determined in vivo in male Sprague-Dawley rats; summary of the method: as §1
[3] = test system: Rattus norvegicus; assay: In vivo biological activity against Apo A-I relative to gemfibrozil in male Sprague-Dawley rats; summary of the method: as §1
[4] = test system: Rattus norvegicus; assay: In vivo biological activity against HDL relative to gemfibrozil in male Sprague-Dawley rats; summary of the method: as §1
[5] = test system: Rattus norvegicus; assay: Dose administered for testing biological activity in vivo in male Sprague-Dawley rats; summary of the method: as §1

`Cc1ccc(Cl)cc1/N=C(\S)NCC(C)(C)C(N)=O` gave a Change [1] of -49%, a Change [2] of -3% and an Activity [3] of 1.15. It also gave an Activity [4] of 0.57 and a Dose [5] of 41 mg/kg/day.
In the case of `Cc1ccc(Cl)cc1/N=C(\S)NCCO`, the Change [1] is reported as -56%, the Change [2] is reported as 40% and the Activity [3] is reported as 1.06. The Activity [4] was 0.61 and the Dose [5] was 52 mg/kg/day.
For `Cc1ccc(Cl)cc1NC(=O)NCC(C)(C)C(=O)O`, the Change [1] was -21%, the Change [2] was 74% and the Activity [3] was 0.32. For the same compound, the Activity [4] was 0.36 and the Dose [5] was 73 mg/kg/day.
`Cc1ccc(C)c(N/C(S)=N/CC(C)(C)C(=O)O)c1` gave a Change [1] of 69%, a Change [2] of 73% and an Activity [3] of 0.93. The Activity [4] was 0.54 and the Dose [5] was 78 mg/kg/day.
`COc1ccc(Cl)cc1/N=C(\S)NCC(C)(C)C(=O)O` showed a Change [1] of -28%, a Change [2] of 9% and an Activity [3] of 0.27. For the same compound, the Activity [4] was 0.62 and the Dose [5] was 77 mg/kg/day.
Work on `Cc1ccc(Cl)cc1/N=C(\S)N1CCCC(C)(C(=O)O)C1` (stereo not given) yielded a Change [1] of 15%, a Change [2] of 14% and an Activity [3] of -0.16. It also gave an Activity [4] of 0.33 and a Dose [5] of 81 mg/kg/day.
Work on `Cc1ccc(Cl)cc1/N=C(\S)NCC1(C(=O)O)CCC1` yielded a Change [1] of -39%, a Change [2] of 36% and an Activity [3] of 0.49. It also gave an Activity [4] of 1.19 and a Dose [5] of 76 mg/kg/day.
Compound `COC(=O)C(C)(C)C/N=C(\S)Nc1cc(Cl)ccc1C` has a Change [1] of -12%, a Change [2] of -12% and an Activity [3] of 1.81. The Activity [4] was 0.93 and the Dose [5] was 74 mg/kg/day.
In the case of `Cc1ccc(Cl)cc1/N=C(\S)NCC1(C(=O)O)CCCC1`, the Change [1] is reported as -61%, the Change [2] is reported as 41% and the Activity [3] is reported as 0.55. For the same compound, the Activity [4] was 1.09 and the Dose [5] was 67 mg/kg/day.
With `Cc1ccc(Cl)cc1/N=C(\S)NCC1(C(=O)O)CCCCC1` the Change [1] was -54%, the Change [2] was 21% and the Activity [3] was 0.32. The Activity [4] was 0.73 and the Dose [5] was 88 mg/kg/day.
Compound `Cc1ccc(C)c(OCCCC(C)(C)C(=O)O)c1` [GEMFIBROZIL] has a Change [1] of -43%, a Change [2] of -23% and an Activity [3] of 1. The Activity [4] was 1 and the Dose [5] was 46 mg/kg/day.
